# According to ChEMBL document CHEMBL1142628, “Antineoplastic agents 430. Isolation and structure of cribrostatins 3, 4, and 5 from the republic of maldives cribrochalina species” (2000):
# The source made the active and inactive calls. The rule behind the calls is not given here.
# What was measured:
# BXPC-3 = assay: Growth inhibition of human BXPC3 cells; assay type: functional
# OVCAR-3 = assay: Growth inhibition of human OVCAR-3 cells; assay type: functional
# Outline: (§1)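 NCI 60-cell-line screen run by the standard NCI protocol. Each test agent ran in quadruplicate, with a top concentration of 10^-5 M and five log-spaced dilutions. GI50 values were averaged and reported as negative log GI50.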
# SF-295 [1] = assay: (§2) Growth inhibition of human SF295 cells; assay type: functional
# Outline: (§3)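 NCI human tumor cell line panel screen run to the standard NCI protocol. Each compound tested in quadruplicate with a top concentration of 10^-5 M and five log-spaced dilutions. GI50 values were averaged across replicates and reported as negative log GI50.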
# NCI-H460 [2] = assay: (§4) Growth inhibition of human NCI-H460 cells; assay type: functional; outline: as §1
# KM-20L2 = assay: Growth inhibition of human KM20L2 cells; assay type: functional
# DU-145 = assay: Growth inhibition of human DU145 cells; assay type: functional; outline: as §1
# P388 = assay: Growth inhibition of mouse P388 cells; assay type: functional
# Candida albicans = assay: Antifungal activity against Candida albicans ATCC 90028 at 100 ug/disk by disk diffusion method; assay type: functional, organism-based
# Cryptococcus neoformans = assay: Antifungal activity against Cryptococcus neoformans ATCC 90112 at 100 ug/disk by disk diffusion method; assay type: functional, organism-based
# Micrococcus luteus = assay: Antibacterial activity against Micrococcus luteus Presque Isle 456 at 100 ug/disk by disk diffusion method; assay type: functional, organism-based
# Staphylococcus aureus = assay: Antibacterial activity against Staphylococcus aureus ATCC 29213 at 100 ug/disk by disk diffusion method; assay type: functional, organism-based
# Enterococcus faecalis = assay: Antibacterial activity against Enterococcus faecalis ATCC 29212 at 100 ug/disk by disk diffusion method; assay type: functional, organism-based
# Bacillus subtilis = assay: Antibacterial activity against Bacillus subtilis Presque Isle 620 at 100 ug/disk by disk diffusion method; assay type: functional, organism-based
# Streptococcus pneumoniae = assay: Antibacterial activity against Streptococcus pneumoniae ATCC 6303 at 100 ug/disk by disk diffusion method; assay type: functional, organism-based
# [3] = test system: Stenotrophomonas maltophilia; assay: Antibacterial activity against Stenotrophomonas maltophilia ATCC 13637 at 100 ug/disk by disk diffusion method; assay type: functional, organism-based
# Escherichia coli = assay: Antibacterial activity against Escherichia coli ATCC 25922 at 100 ug/disk by disk diffusion method; assay type: functional, organism-based
# Enterobacter cloacae = assay: Antibacterial activity against Enterobacter cloacae ATCC 13047 at 100 ug/disk by disk diffusion method; assay type: functional, organism-based
# Neisseria gonorrhoeae [4] = assay: Antibacterial activity against Neisseria gonorrhoeae ATCC 49226 by disk diffusion method; assay type: functional
# Neisseria gonorrhoeae [5] = assay: Antibacterial activity against penicillin-resistant Neisseria gonorrhoeae isolate by disk diffusion method; assay type: functional
# CCRF-CEM = assay: Growth inhibition of human CCRF-CEM cells; assay type: functional; outline: as §1
# [6] = Growth inhibition of human HL60(TB) cells; assay type: functional, HL-60(TB); settings: HL-60
# Outline: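 NCI human tumour cell-line panel screen run by the standard NCI protocol. Each compound was tested in quadruplicate, with an upper concentration limit of 10^-5 M and five log-spaced dilutions. GI50 values were averaged and reported as negative log GI50.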
# K562 = assay: Growth inhibition of human K562 cells; assay type: functional; outline: as §1
# MOLT-4 = assay: Growth inhibition of human MOLT4 cells; assay type: functional; outline: as §1
# RPMI-8226 = assay: Growth inhibition of human RPMI8226 cells; assay type: functional; outline: as §1
# SR = assay: Growth inhibition of human SR cells; assay type: functional; outline: as §3
# A549 = assay: Growth inhibition of human A549/ATCC cells; assay type: functional; outline: as §1
# HOP-62 = assay: Growth inhibition of human HOP62 cells; assay type: functional; outline: as §1
# HOP-92 = assay: Growth inhibition of human HOP92 cells; assay type: functional; outline: as §1
# NCI-H226 = assay: Growth inhibition of human NCI-H226 cells; assay type: functional; outline: as §1
# NCI-H460 [7] = assay: as §4; assay type: functional; outline: as §1; remark: listed apart in the source
# NCI-H522 = assay: Growth inhibition of human NCI-H522 cells; assay type: functional; outline: as §1
# COLO 205 = assay: Growth inhibition of human COLO205 cells; assay type: functional; outline: as §1
# KM12 = assay: Growth inhibition of human KM12 cells; assay type: functional; outline: as §1
# SW-620 = assay: Growth inhibition of human SW620 cells; assay type: functional; outline: as §3
# SNB-75 = assay: Growth inhibition of human SNB75 cells; assay type: functional; outline: as §3
# U-251 = assay: Growth inhibition of human U251 cells; assay type: functional; outline: as §3
# LOX IMVI = assay: Growth inhibition of human LOX IMVI cells; assay type: functional; outline: as §1
# Malme-3M = assay: Growth inhibition of human MALME-3M cells; assay type: functional; outline: as §1
# SK-MEL-5 = assay: Growth inhibition of human SK-MEL-5 cells; assay type: functional; outline: as §3
# UACC-62 = assay: Growth inhibition of human UACC62 cells; assay type: functional; outline: as §3
# OVCAR-4 = assay: Growth inhibition of human OVCAR4 cells; assay type: functional; outline: as §1
# OVCAR-8 = assay: Growth inhibition of human OVCAR8 cells; assay type: functional; outline: as §1
# 786-0 = assay: Growth inhibition of human 786-0 cells; assay type: functional; outline: as §1
# ACHN = assay: Growth inhibition of human ACHN cells; assay type: functional; outline: as §1
# RXF 393 = assay: Growth inhibition of human RXF393 cells; assay type: functional; outline: as §3
# SN12C = assay: Growth inhibition of human SN12C cells; assay type: functional; outline: as §3
# PC-3 = assay: Growth inhibition of human PC3 cells; assay type: functional; outline: as §1
# MCF7 [8] = assay: Growth inhibition of human MCF7 cells; assay type: functional; outline: as §1
# MCF7 [9] = assay: Growth inhibition of human adriamycin-resistant MCF7 cells; assay type: functional; outline: as §3
# MDA-MB-231 = assay: Growth inhibition of human MDA-MB-231/ATCC cells; assay type: functional; outline: as §1
# Hs-578T = assay: Growth inhibition of human HS578T cells; assay type: functional; outline: as §1
# MDA-MB-435 = assay: Growth inhibition of human MDA-MB-435 cells; assay type: functional; outline: as §1
# MDA-N = assay: Growth inhibition of human MDA-N cells; assay type: functional; outline: as §1
# T47D = assay: Growth inhibition of human T47D cells; assay type: functional; outline: as §3
# SF-268 = assay: Growth inhibition of human SF268 cells; assay type: functional; outline: as §3
# SF-295 [10] = assay: as §2; assay type: functional; outline: as §3; remark: listed apart in the source
# SF-539 = assay: Growth inhibition of human SF539 cells; assay type: functional; outline: as §3
smiles,measurement,setting,value
C/C=C(/C)C(=O)OCc1nccc2c1C(=O)C(N)=C(C)C2=O [CRIBROSTATIN 3],GI50,BXPC-3,> 1 µg/mL
same,GI50,OVCAR-3,0.77 µg/mL
same,GI50,SF-295 [1],> 1 µg/mL
same,GI50,NCI-H460 [2],> 1 µg/mL
same,GI50,KM-20L2,> 1 µg/mL
same,GI50,DU-145,> 1 µg/mL
same,GI50,P388,2.49 µg/mL
same,EC50,P388; read-out: ED50 (the source's name),2.5 µg/mL
same,Activity,Candida albicans,inactive
same,Activity,Cryptococcus neoformans,inactive
same,Activity,Micrococcus luteus,inactive
same,Activity,Staphylococcus aureus,inactive
same,Activity,Enterococcus faecalis,inactive
same,Activity,Bacillus subtilis,inactive
same,Activity,Streptococcus pneumoniae,inactive
same,Activity,[3],inactive
same,Activity,Escherichia coli,inactive
same,Activity,Enterobacter cloacae,inactive
same,MIC,Neisseria gonorrhoeae [4],0.0975 µg/disc
same,MIC,Neisseria gonorrhoeae [5],0.39 µg/disc
same,GI50,CCRF-CEM,4.27 µM
same,GI50,[6],3.09 µM
same,GI50,K562,7.41 µM
same,GI50,MOLT-4,4.9 µM
same,GI50,RPMI-8226,8.51 µM
same,GI50,SR,3.39 µM
same,GI50,A549,3.47 µM
same,GI50,HOP-62,5.37 µM
same,GI50,HOP-92,9.55 µM
same,GI50,NCI-H226,7.08 µM
same,GI50,NCI-H460 [7],3.02 µM
same,GI50,NCI-H522,3.89 µM
same,GI50,COLO 205,5.89 µM
same,GI50,KM12,4.9 µM
same,GI50,SW-620,3.63 µM
same,GI50,SNB-75,4.79 µM
same,GI50,U-251,3.24 µM
same,GI50,LOX IMVI,4.07 µM
same,GI50,Malme-3M,0.617 µM
same,GI50,SK-MEL-5,1.1 µM
same,GI50,UACC-62,2.51 µM
same,GI50,OVCAR-4,5.25 µM
same,GI50,OVCAR-8,8.71 µM
same,GI50,786-0,5.89 µM
same,GI50,ACHN,9.55 µM
same,GI50,RXF 393,4.9 µM
same,GI50,SN12C,6.17 µM
same,GI50,PC-3,2 µM
same,GI50,MCF7 [8],4.68 µM
same,GI50,MCF7 [9],4.57 µM
same,GI50,MDA-MB-231,8.71 µM
same,GI50,Hs-578T,6.31 µM
same,GI50,MDA-MB-435,1.82 µM
same,GI50,MDA-N,1.91 µM
same,GI50,T47D,6.46 µM
same,GI50,SF-268,6.31 µM
same,GI50,SF-295 [10],3.63 µM
same,GI50,SF-539,4.79 µM
